Source: ChEMBL document CHEMBL1154754, “Janus kinase 2 inhibitors. Synthesis and characterization of a novel polycyclic azaindole” (J Med Chem, 2009)
One block for each molecule: values may come before it. Activity calls are given as the source filed them. The rule behind the calls is not given here.

Experiments:
[1] = molecular target: T1, Tyrosine-protein kinase JAK3 (Homo sapiens, UniProt P52333); assay: Inhibition of recombinant JAK3
T1 sequence (P52333 whole entry): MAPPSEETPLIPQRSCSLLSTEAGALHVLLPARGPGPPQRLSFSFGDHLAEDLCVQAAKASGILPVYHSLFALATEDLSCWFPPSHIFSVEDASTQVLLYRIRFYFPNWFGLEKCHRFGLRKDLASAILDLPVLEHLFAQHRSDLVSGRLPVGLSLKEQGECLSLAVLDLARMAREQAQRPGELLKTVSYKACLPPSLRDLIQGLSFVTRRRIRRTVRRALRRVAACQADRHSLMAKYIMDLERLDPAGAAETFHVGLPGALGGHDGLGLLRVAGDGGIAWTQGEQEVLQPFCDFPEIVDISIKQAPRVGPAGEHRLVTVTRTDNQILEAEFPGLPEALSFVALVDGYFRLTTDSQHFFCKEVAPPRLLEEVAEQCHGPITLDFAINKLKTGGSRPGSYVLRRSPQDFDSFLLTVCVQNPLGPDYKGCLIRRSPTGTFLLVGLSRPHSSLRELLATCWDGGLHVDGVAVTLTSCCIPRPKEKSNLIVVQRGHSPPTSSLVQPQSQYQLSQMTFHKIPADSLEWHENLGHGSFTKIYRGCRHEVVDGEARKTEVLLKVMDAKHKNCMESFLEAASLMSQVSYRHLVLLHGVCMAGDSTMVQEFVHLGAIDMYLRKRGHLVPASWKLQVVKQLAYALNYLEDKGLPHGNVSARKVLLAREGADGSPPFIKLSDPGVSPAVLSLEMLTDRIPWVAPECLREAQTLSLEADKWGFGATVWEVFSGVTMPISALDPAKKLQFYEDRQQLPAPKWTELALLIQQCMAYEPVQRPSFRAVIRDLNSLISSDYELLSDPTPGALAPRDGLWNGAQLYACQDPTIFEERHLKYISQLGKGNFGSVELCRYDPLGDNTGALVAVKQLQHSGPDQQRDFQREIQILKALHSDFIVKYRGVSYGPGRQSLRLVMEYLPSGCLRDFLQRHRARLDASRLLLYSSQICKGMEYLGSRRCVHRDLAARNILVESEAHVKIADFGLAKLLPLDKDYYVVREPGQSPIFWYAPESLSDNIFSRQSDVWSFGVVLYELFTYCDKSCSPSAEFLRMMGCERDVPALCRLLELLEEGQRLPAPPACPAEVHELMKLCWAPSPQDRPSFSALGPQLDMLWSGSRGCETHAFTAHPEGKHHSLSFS

[2] = molecular target: Tyrosine-protein kinase JAK2 (Homo sapiens, UniProt O60674); assay: Inhibition of recombinant JAK2
Sequence of Tyrosine-protein kinase JAK2 (O60674 whole entry): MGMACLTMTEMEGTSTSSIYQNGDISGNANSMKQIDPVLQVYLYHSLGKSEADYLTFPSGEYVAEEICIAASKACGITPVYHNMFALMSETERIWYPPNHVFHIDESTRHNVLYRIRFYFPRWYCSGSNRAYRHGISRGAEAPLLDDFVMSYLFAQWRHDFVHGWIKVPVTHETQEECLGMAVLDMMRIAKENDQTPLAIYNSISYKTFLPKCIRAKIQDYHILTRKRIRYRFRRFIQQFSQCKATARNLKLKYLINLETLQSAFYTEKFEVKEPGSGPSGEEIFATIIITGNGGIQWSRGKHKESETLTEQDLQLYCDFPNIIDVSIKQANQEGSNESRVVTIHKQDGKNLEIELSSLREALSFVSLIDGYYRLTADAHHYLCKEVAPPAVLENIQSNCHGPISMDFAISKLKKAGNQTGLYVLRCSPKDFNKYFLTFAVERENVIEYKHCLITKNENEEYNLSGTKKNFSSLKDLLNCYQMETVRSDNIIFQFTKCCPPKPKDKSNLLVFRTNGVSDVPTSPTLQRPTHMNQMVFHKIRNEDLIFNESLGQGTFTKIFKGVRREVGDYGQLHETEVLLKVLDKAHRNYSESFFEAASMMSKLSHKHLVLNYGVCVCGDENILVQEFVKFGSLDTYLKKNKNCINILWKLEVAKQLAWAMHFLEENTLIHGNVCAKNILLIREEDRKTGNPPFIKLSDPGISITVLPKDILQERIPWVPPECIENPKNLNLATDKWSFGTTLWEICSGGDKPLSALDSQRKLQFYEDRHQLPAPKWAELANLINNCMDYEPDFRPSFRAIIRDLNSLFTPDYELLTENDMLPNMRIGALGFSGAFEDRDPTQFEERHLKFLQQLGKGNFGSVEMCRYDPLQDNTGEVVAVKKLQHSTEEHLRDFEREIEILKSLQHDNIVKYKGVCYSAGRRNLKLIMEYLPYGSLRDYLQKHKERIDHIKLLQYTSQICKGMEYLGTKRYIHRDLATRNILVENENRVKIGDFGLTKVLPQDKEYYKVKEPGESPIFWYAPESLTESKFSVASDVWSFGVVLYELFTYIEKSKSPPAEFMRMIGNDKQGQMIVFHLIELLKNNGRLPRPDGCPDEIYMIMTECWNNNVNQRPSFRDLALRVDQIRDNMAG

[3] = molecular target: T1, Tyrosine-protein kinase JAK3; assay: Inhibition of JAK3 in […] assessed as inhibition of IL2-induced STAT5 phosphorylation by flow cytometry; format: cell-based
[4] = AUC (0 to infinity) in CB17 mouse at 10 mg/kg, po by LC/MS/MS method; format: ADME, organism-based; set-up: time infinity, dose 10 mg/kg, route oral; settings: plasma
In short: (§1)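 Male Charles River Sprague-Dawley rats and Fox Chase SCID (CB-17) mice, dosed iv or po. Plasma drug concentrations measured by a specific LC/MS/MS method. Pharmacokinetic parameters are reported as mean values.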

[5] = Tmax in CB17 mouse at 10 mg/kg, po by LC/MS/MS method; format: ADME, organism-based; set-up: dose 10 mg/kg, route oral; settings: in vivo; in short: as §1
[6] = Tmax in Sprague-Dawley rat at 10 mg/kg, po by LC/MS/MS method; format: ADME, organism-based; set-up: dose 10 mg/kg, route oral; settings: in vivo; in short: as §1
[7] = Volume of distribution at steady state in Sprague-Dawley rat at 1.8 mg/kg, iv by LC/MS/MS method; format: ADME, organism-based; set-up: dose 1.8 mg/kg, route intravenous; settings: in vivo, read-out: Vdss; in short: as §1
[8] = Cmax in Sprague-Dawley rat at 10 mg/kg, po by LC/MS/MS method; format: ADME, organism-based; set-up: dose 10 mg/kg, route oral; settings: in vivo; in short: as §1
[9] = Cmax in Sprague-Dawley rat at 1.8 mg/kg, iv by LC/MS/MS method; format: ADME, organism-based; set-up: dose 1.8 mg/kg, route intravenous; settings: in vivo; in short: as §1
[10] = Cmax in CB17 mouse at 10 mg/kg, po by LC/MS/MS method; format: ADME, organism-based; set-up: dose 10 mg/kg, route oral; settings: in vivo; in short: as §1
[11] = molecular target: Mast/stem cell growth factor receptor Kit (Homo sapiens, UniProt P10721); assay: Inhibition of cKit
Sequence of Mast/stem cell growth factor receptor Kit (P10721 whole entry): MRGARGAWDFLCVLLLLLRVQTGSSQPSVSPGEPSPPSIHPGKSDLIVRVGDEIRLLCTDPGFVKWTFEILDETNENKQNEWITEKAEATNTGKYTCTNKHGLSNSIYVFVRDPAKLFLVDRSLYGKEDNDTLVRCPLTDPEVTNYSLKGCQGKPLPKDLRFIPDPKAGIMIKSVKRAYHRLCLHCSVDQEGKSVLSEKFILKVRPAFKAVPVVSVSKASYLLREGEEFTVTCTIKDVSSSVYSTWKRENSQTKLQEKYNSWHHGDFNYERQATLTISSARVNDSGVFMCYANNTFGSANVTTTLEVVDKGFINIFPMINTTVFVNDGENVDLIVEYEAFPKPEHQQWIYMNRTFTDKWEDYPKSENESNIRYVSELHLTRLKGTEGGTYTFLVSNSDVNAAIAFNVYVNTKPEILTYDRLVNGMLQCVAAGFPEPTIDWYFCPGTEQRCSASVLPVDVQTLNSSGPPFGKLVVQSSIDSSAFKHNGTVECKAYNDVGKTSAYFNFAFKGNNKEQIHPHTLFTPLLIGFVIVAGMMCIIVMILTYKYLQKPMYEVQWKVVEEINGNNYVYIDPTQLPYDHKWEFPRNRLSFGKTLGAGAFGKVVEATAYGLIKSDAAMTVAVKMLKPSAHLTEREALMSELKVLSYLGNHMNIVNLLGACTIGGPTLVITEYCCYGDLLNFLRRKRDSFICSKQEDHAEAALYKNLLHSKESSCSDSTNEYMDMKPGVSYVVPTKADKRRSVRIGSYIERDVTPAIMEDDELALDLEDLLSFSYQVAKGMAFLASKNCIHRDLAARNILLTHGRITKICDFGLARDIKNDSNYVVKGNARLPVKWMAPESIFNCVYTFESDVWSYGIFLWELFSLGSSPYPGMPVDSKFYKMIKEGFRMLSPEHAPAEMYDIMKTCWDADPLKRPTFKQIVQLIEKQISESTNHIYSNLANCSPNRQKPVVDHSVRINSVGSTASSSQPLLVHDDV

[12] = Clearance in Sprague-Dawley rat at 1.8 mg/kg, iv by LC/MS/MS method; format: ADME, organism-based; set-up: dose 1.8 mg/kg, route intravenous; settings: in vivo; in short: as §1
[13] = Oral bioavailability in Sprague-Dawley rat at 10 mg/kg by LC/MS/MS method; format: ADME, organism-based; settings: in vivo; in short: as §1
[14] = Clearance in CB17 mouse at 9 mg/kg, iv by LC/MS/MS method; format: ADME, organism-based; set-up: dose 9 mg/kg, route intravenous; settings: in vivo; in short: as §1
[15] = molecular target: ALK tyrosine kinase receptor (Homo sapiens, UniProt Q9UM73); assay: Inhibition of ALK
Sequence of ALK tyrosine kinase receptor (Q9UM73 whole entry): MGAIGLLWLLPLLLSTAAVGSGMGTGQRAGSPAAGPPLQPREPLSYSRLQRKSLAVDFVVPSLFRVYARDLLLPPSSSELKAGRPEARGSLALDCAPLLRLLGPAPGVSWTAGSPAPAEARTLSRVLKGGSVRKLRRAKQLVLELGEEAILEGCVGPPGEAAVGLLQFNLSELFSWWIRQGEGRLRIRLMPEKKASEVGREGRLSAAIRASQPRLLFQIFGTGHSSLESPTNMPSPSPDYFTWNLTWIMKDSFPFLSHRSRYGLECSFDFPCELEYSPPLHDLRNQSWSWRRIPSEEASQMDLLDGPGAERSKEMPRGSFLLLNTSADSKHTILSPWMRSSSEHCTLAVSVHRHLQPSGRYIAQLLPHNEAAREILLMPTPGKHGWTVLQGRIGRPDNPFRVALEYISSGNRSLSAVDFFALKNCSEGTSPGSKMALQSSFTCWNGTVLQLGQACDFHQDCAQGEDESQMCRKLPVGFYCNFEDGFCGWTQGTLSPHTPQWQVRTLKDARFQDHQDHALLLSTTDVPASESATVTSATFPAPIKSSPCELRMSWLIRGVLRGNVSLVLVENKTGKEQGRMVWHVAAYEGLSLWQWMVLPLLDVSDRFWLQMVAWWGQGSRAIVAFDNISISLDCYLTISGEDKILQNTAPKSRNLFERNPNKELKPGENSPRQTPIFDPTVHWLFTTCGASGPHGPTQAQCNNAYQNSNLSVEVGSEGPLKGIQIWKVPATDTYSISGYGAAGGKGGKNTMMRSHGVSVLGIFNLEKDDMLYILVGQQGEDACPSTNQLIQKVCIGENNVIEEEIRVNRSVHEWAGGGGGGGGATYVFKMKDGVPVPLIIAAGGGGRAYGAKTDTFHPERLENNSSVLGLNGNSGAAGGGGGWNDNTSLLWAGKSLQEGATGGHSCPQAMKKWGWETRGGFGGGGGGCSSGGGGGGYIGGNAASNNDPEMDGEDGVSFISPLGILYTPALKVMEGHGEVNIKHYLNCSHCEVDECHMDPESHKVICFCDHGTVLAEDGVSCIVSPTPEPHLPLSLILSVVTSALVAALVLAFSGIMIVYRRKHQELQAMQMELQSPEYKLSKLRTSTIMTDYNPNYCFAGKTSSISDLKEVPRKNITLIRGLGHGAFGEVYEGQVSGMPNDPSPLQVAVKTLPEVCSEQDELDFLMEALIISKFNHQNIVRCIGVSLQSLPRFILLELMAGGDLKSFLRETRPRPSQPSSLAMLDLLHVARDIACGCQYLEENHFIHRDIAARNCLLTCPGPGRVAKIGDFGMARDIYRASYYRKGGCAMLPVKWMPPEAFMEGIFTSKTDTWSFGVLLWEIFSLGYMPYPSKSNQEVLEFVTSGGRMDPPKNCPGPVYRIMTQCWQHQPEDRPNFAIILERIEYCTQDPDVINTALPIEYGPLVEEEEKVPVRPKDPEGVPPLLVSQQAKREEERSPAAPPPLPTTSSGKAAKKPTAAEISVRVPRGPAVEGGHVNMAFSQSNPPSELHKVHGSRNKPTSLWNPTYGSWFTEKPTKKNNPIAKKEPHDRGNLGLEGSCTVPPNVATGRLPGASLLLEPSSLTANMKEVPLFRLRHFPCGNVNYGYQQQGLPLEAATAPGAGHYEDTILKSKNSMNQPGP

[16] = Half life in CB17 mouse at 9 mg/kg, iv by LC/MS/MS method; format: ADME, organism-based; set-up: dose 9 mg/kg, route intravenous; settings: in vivo; in short: as §1
[17] = Oral bioavailability life in CB17 mouse at 10 mg/kg by LC/MS/MS method; format: ADME, organism-based; settings: in vivo; in short: as §1
[18] = AUC (0 to infinity) in CB17 mouse at 9 mg/kg, iv by LC/MS/MS method; format: ADME, organism-based; set-up: time infinity, dose 9 mg/kg, route intravenous; settings: plasma; in short: as §1
[19] = Volume of distribution at steady state in CB17 mouse at 9 mg/kg, iv by LC/MS/MS method; format: ADME, organism-based; set-up: dose 9 mg/kg, route intravenous; settings: in vivo, read-out: Vdss; in short: as §1
[20] = AUC (0 to infinity) in Sprague-Dawley rat at 1.8 mg/kg, iv by LC/MS/MS method; format: ADME, organism-based; set-up: time infinity, dose 1.8 mg/kg, route intravenous; settings: plasma; in short: as §1
[21] = molecular target: T2, Mitogen-activated protein kinase kinase kinase kinase 2 (Homo sapiens, UniProt Q12851); assay: Inhibition of GCK
T2 sequence (Q12851 whole entry): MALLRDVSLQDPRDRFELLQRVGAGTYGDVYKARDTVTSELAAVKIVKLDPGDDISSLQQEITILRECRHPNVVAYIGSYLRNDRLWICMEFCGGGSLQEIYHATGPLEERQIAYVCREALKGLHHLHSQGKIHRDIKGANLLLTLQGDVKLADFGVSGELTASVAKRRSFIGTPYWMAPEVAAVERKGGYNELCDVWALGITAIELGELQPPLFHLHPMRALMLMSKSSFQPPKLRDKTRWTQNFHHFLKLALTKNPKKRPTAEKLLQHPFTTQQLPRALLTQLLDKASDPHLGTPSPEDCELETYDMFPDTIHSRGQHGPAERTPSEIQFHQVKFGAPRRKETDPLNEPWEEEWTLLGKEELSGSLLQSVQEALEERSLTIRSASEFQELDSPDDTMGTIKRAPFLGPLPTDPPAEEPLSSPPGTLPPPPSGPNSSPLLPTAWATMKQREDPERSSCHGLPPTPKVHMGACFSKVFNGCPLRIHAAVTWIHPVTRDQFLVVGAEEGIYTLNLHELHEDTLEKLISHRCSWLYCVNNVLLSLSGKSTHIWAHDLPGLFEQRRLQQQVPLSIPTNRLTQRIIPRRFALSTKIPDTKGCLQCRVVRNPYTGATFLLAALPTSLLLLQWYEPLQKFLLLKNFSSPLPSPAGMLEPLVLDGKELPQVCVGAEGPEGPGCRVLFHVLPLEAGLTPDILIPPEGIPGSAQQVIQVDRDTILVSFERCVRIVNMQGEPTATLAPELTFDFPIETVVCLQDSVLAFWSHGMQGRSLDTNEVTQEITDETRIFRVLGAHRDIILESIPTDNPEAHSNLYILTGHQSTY

Mus musculus = assay: Improvement in survival of BALB/c mouse xenografted with JAK2 V617F mutant harboring mouse Ba/F3 cells assessed as survival days at 15 mg/kg, po bid for 32 days; format: functional, BaF3
In short: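 BALB/c mice (n = 12/group) received one million mJAK2-Ba/F3 cells (murine Ba/F3 carrying mutant V617F JAK2) intravenously. Treatment started 1 week after implantation. Dosing was 15 mg/kg by oral gavage twice daily as a suspension in 5% methylcellulose, with a vehicle-only control group. Dosing continued until day 32 or moribundity. Survival was shown as Kaplan-Meier plots, and unrelated cage deaths were censored.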

[22] = Half life in CB17 mouse at 10 mg/kg, po by LC/MS/MS method; format: ADME, organism-based; set-up: dose 10 mg/kg, route oral; settings: in vivo; in short: as §1
[23] = AUC (0 to infinity) in Sprague-Dawley rat at 10 mg/kg, po by LC/MS/MS method; format: ADME, organism-based; set-up: time infinity, dose 10 mg/kg, route oral; settings: plasma; in short: as §1
[24] = Half life in Sprague-Dawley rat at 10 mg/kg, po by LC/MS/MS method; format: ADME, organism-based; set-up: dose 10 mg/kg, route oral; settings: in vivo; in short: as §1
[25] = Half life in Sprague-Dawley rat at 1.8 mg/kg, iv by LC/MS/MS method; format: ADME, organism-based; set-up: dose 1.8 mg/kg, route intravenous; settings: in vivo; in short: as §1
[26] = Cmax in CB17 mouse at 9 mg/kg, iv by LC/MS/MS method; format: ADME, organism-based; set-up: dose 9 mg/kg, route intravenous; settings: in vivo; in short: as §1
BaF3 = assay: Antitumor activity against JAK2 V617F mutant harboring mouse sBA/F3 cells xenografted in BALB/c mouse assessed as reduced splenomegaly at 15 mg/kg, po bid for 32 days; format: functional, organism-based; set-up: dose 15 mg/kg
In short: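 Leukemia induced in BALB/c mice (n = 12/group) by iv injection of 1 million mJAK2(V617F)-Ba/F3 cells. Dosing began 1 week after implantation: 15 mg/kg oral gavage b.i.d. as a suspension in 5% methylcellulose, or vehicle alone, until day 32 or moribundity. Spleens were harvested and weighed after sacrifice on day 32.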

Compound: O=C1Nc2ccccc2-c2ccnc3[nH]cc(c23)C1c1ccc(O)cc1 (single isomer, unassigned; atropisomer 2)
Ki [1]: 6 nM

Compound: c1ccc(-c2ncnc3[nH]ccc23)cc1
Ki [2]: 480 nM

Compound: O=C1Nc2ccccc2-c2ccnc3[nH]cc(c23)C1c1ccc(O)cc1 (single isomer, unassigned; atropisomer 1)
Ki [1]: 5.5 nM
IC50 [3]: 1530 nM

Compound: O=C1Nc2ccccc2-c2ccnc3[nH]cc(c23)C1c1ccc(O)cc1 (stereo not given) [listing 1 of 2 here]
AUC(0-inf) [4]: 8300 ng·h/mL
Tmax [5]: 2 h
Tmax [6]: 3 h
Vd [7]: 5.7 L/kg
Cmax [8]: 1080 ng/mL
Cmax [9]: 700 ng/mL
Cmax [10]: 1000 ng/mL
Ki [11]: 190 nM
clearance [12]: 23.8 mL/min/kg
bioavailability [13]: 100%
clearance [14]: 12.1 mL/min/kg
Ki [15]: 17 nM
half-life [16]: 2.7 h
bioavailability [17]: 66.1%
AUC(0-inf) [18]: 12500 ng·h/mL
Vd [19]: 2.3 L/kg
AUC(0-inf) [20]: 1260 ng·h/mL
IC50 [21]: 340 nM
Survival (Mus musculus): 32 days
half-life [22]: 3.2 h
AUC(0-inf) [23]: 7700 ng·h/mL
half-life [24]: 3.6 h
half-life [25]: 3.4 h
Cmax [26]: 7300 ng/mL

Compound: O=C1Nc2ccccc2-c2ccnc3[nH]cc(c23)C1c1ccc(O)cc1 (stereo not given) [listing 2 of 2 here]
Activity (BaF3): Active

Ki [2]: 260 nM
Compound: Clc1cnc2[nH]cc(-c3ccccc3)c2c1
